S100A4 MyoIIA = inhibitors of S100A4-myosin IIA peptide binding, primary screen, biochemical, fluorescence polarization, TAMRA-MyoIIA peptide. Protein S100-A4 (Homo sapiens), P26447. inhibition, % at 10.7 µM. 360,000 compounds, 0.14% hits. AID 652163, 2013;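 active = mean inhibition of at least 70% across replicates, with every replicate also reaching that level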
Target sequence (P26447 whole entry, looked up): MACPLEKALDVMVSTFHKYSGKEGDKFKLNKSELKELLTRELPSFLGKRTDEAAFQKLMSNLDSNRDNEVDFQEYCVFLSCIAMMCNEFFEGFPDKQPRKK
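Material: S100A4 monomer protein / Buffer or medium: 50 mM HEPES pH 7.2, 10 mM CaCl2, 100 mM KCl / Times: 5 min incubation before reading / Benchmarks: neutral control DMSO, positive control TFP / Reagent: labelled myosin peptide probe, 5 nM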
PDI turbidity = inhibitors of human PDI, primary screen, biochemical, turbidity, single point, plate reader | Protein disulfide-isomerase (Homo sapiens), P07237 | PDI insulin aggregation turbidity, A650, 90 min | inhibition, % at 10 µM | 350,000 compounds, 0.052% hits;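 active = mean inhibition across replicates of 30% or more, whatever share of single replicates reach that level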
SIRT5 inh = SIRT5 desuccinylase inhibitors, primary screen, biochemical, fluorescence imaging, single point, set 5; 330,000 compounds, 1.1% hits; inhibition, % at 15 µM; Purified SirT5, succinyl-peptide AMC, trypsin-coupled fluorescence; NAD-dependent protein deacylase sirtuin-5, mitochondrial (Homo sapiens), Q9NXA8; in the data active = inhibition above about 15%
GSIS activator = GLuc luminescence reporter in INS-1E cells, primary screen for activators of glucose-dependent secretion of insulin; AID 743287, 2014; activation, % at 16.6 µM; 370,000 compounds, 0.61% hits; INS-1E GLuc reporter insulin secretion, 2-3 h;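 active = lowest replicate activation of at least 40%, so every replicate reaches that level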;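 also: 0% = median of neutral control wells and 100% = median of IBMX positive control wells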
ERp5 inh = inhibitors of ERp5-driven insulin aggregation, primary screen, biochemical, turbidity, absorbance 650 nm, single point. Protein disulfide-isomerase A6 (Homo sapiens), Q15084. 90 min. inhibition, % at 9.99 µM. 350,000 compounds, 0.05% hits;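 active = mean replicate inhibition above about 25%, with every replicate also reaching it, limit read from the data, passing the limit was not always enough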
Target sequence (Q15084 whole entry, looked up): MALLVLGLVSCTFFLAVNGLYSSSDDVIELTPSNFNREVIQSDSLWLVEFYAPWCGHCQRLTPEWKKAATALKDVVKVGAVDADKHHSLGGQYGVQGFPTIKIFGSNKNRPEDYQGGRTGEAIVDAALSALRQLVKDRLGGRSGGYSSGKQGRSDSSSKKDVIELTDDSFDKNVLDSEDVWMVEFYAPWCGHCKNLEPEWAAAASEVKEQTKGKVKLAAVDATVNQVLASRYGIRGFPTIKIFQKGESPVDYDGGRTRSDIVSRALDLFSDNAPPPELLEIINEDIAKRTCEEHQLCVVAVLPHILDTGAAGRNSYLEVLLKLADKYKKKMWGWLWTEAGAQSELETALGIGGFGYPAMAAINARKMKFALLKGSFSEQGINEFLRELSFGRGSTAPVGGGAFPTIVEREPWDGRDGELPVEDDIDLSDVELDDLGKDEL
* marks the source's active call; other numbers are inactive results; nt = no result shown; ! = not confirmed by another sample. Rows were chosen to be rich in hits. Some 1.5% of all compounds tested hit in one or more screens of this group.

SMILES | S100A4 MyoIIA | PDI turbidity | SIRT5 inh | GSIS activator | ERp5 inh
Cc1noc(C)c1NC(=O)NC[C@@H]1CC[C@@H]2[C@@H](CN2Cc2cccc(-c3ccccn3)c2)O1 | 4 | nt | 1 | nt | -3
O=C(CCN1CCOCC1)c1ccc2c(c1)OCCO2 | nt | 2 | nt | 48* | nt
O=C(NN1C(=O)CSC1=S)C(=O)NN1C(=O)CSC1=S | -21 | 2 | 50* | nt | 4
C[C@H]1CN([C@@H](C)CO)C(=O)c2cccc(NC(=O)Nc3cccc4ccccc34)c2O[C@@H]1CN(C)C(=O)Nc1ccc(C(F)(F)F)cc1 | 13 | nt | 1 | -16 | 79*
CCc1cc2cc3c(cc2nc1SCC(=O)Nc1nnc(C)s1)OCCO3 | -4 | 0 | -1 | 7 | 7
C/C=C/c1ccc([C@H]2[C@@H](CO)N(C(=O)Nc3ccccc3F)[C@H]2C#N)cc1 | 89* | nt | 4 | -11 | 2
CO[C@H]1CN(C)C(=O)c2cc(NC(=O)NC3CCCCC3)ccc2OC[C@@H](C)N(C(C)=O)C[C@H]1C | 3 | nt | 1 | 9 | 0
C[C@H](CO)N1C[C@H](C)[C@H](CN(C)C(=O)Nc2cccc3ccccc23)Oc2ncc(C#CCC3CCCC3)cc2C1=O | -24 | nt | 8 | 3 | 2
Cc1ccsc1/C=C1\SC(=S)N(CC2CCCO2)C1=O (stereo not drawn) | -1 | 0 | -1 | -8 | -6
CCOc1ccc(Cl)cc1CNCCCSc1nc(C)cc(C)n1 | 0 | 5 | 20* | 10 | 3
CCOC(=O)C1C(c2cccs2)NC(=O)NC1(O)C(F)(F)F (stereo not drawn) | -10 | -1 | 17* | 40 | 2
Cc1ccc(S(=O)(=O)Nc2ccc3c(c2)C(=O)N([C@H](C)CO)C[C@@H](C)[C@H](CN(C)S(=O)(=O)c2cccs2)OCCCC[C@H](C)O3)cc1 | -15 | nt | 17* | -4 | -2
C[C@H](CO)N1C[C@H](C)[C@@H](CN(C)Cc2ccc(C(=O)O)cc2)Oc2c(NC(=O)CCC(F)(F)F)cccc2C1=O | nt | nt | nt | 12 | nt
CCC(=O)Nc1ccc2c(c1)C(=O)N(C)[C@H]1CC[C@H](CC(=O)NCC3CC3)O[C@H]1CO2 | -5 | nt | -1 | -5 | 60*
C=C(C)C1Cc2c(C)nn(-c3ccccn3)c2C1 (stereo not drawn) | nt | -1 | nt | nt | nt
C[C@@H]1CCCCO[C@@H](CN(C)CC2CCCCC2)[C@H](C)CN([C@@H](C)CO)C(=O)c2cc(NC(=O)CCC(F)(F)F)ccc2O1 | nt | nt | nt | -1 | nt
COc1ccc(NS(=O)(=O)c2cccc(C(=O)N3CCCC(C)C3)c2)cc1 (stereo not drawn) | -4 | -4 | 19* | -7 | 1
O=C1[C@@H](c2ccccc2)CC[C@@H]2C=CC[C@H]3CCN1[C@@H]32 | 0 | nt | -5 | 18 | 31*
CNC[C@H]1OCCCC[C@H](C)Oc2ccc(NS(=O)(=O)c3ccc(C)cc3)cc2C(=O)N([C@H](C)CO)C[C@@H]1C | -6 | nt | 0 | -1 | 0
Cc1cc2ccccc2n1CCNC(=O)Cc1cccc2ccccc12 | 73* | nt | 2 | 8 | -3
CCCn1nc(C(=O)NC2CC2)c2ccccc2c1=O | -5 | 7 | -4 | 52* | 1
C[C@@H](NC(=O)C[C@H]1C[C@H]2c3cc(NC(=O)c4ccc5c(c4)OCO5)ccc3O[C@H]2[C@@H](CO)O1)c1ccccc1 | -4 | nt | -3 | 1 | -1
C[C@H](CO)N1C[C@H](C)[C@@H](CN(C)S(=O)(=O)c2ccc(F)cc2)OCc2ccccc2-c2c(n(C)c3ccccc23)C1=O | -4 | nt | -3 | -17 | -4
Cc1ccc(S(=O)(=O)N2CCC(C(=O)OCC(=O)N(C)Cc3ccccc3)CC2)cc1C | 13 | -1 | 20* | -6 | 3
O=C(O)c1ccc(Oc2ccc(C(F)(F)F)cn2)cc1 | 4 | -2 | 2 | 13 | 4
SMILES | S100A4 MyoIIA | PDI turbidity | SIRT5 inh | GSIS activator | ERp5 inh
CS(=O)(=O)c1cnc(-c2ccccc2)nc1Oc1ccc(F)cc1 | nt | -7 | nt | 65* | nt
COC(=O)c1cc(OC)c(OC)cc1NC(=O)c1cc(OC)cc(OC)c1 | -6 | 17 | 16* | 18 | -3
C[C@H](CO)N1C[C@H](C)[C@@H](CN(C)CC2CC2)Oc2ccc(NS(C)(=O)=O)cc2CC1=O | 7 | nt | -5 | -6 | 7
COc1ccc(CN2CC3(CN(C(=O)Cc4ccccc4)C3)c3c([nH]c4cc(OC)ccc34)[C@H]2CO)cc1 | 4 | nt | 4 | -29 | 2
COc1cccc(CN2CCC(C(=O)N3CCN(c4ccccc4F)CC3)CC2)c1 | 8 | 15 | -1 | nt | -4
O=C(N[C@H]1CC[C@@H](CCNS(=O)(=O)c2ccc(F)cc2)O[C@H]1CO)C1CC1 | 16 | nt | -2 | -3 | -2
CC1=C/C(=C(\c2cc(C)c(O)c(Br)c2)c2ccccc2S(=O)(=O)O)C=C(Br)C1=O | -2 | -4 | 16* | -24 | -4
O=C(COc1ccccc1)NCC(=O)N/N=C/C=C/c1ccccc1 | 2 | 1 | 20* | 6 | 17
CCN=C1S/C(=C\c2cc(Br)c(O)c(OC)c2)C(=O)N1CC | 4 | -3 | nt | 53* | 3
Cc1ccccc1OCc1nnc(SCC(=O)Nc2ccc3c(c2)oc2ccccc23)n1C | nt | -7 | nt | 131* | nt
CC[C@@H]1CC=CC[C@@H](C)Oc2ccccc2C(=O)N(C)[C@H](C(C)C)C(=O)N1 (mixture of isomers) | nt | nt | nt | -5 | nt
Cc1ccc(S(=O)(=O)N(C)C[C@@H]2Oc3c(NC(=O)Nc4ccc(F)cc4)cccc3C(=O)N([C@@H](C)CO)C[C@@H]2C)cc1 | 1 | nt | 1 | -20 | -3
COc1ccc(S(=O)(=O)N(C)C[C@@H]2Oc3cc(C4=CCCC4)ccc3S(=O)(=O)N([C@H](C)CO)C[C@H]2C)cc1 | -2 | nt | 9 | -29 | 3
COC(=O)c1nnn(-c2ccccc2)c1N | nt | 1 | nt | nt | nt
CCN=C1S/C(=C\c2sccc2C)C(=O)N1CC | -5 | 6 | 1 | 63* | 2
O=C(CCn1c2c(c3ccccc31)CCCC2)NNC(=O)c1ccc(Cl)c([N+](=O)[O-])c1 | 3 | 0 | 27* | -37 | 5
O=C(O)C1Nc2c(O)cccc2C2C=CCC12 (stereo not drawn) | -2 | 8 | 17* | 4 | 5
Cc1noc(C)c1S(=O)(=O)N(C)C[C@@H]1OCCCC[C@H](C)Oc2ccc(NC(=O)NC(C)C)cc2C(=O)N([C@H](C)CO)C[C@H]1C | 21 | nt | 8 | 0 | -2

Bioassay records: PubChem, Broad Institute
